Source: PubChem
Compounds with a hit are over-represented: about 2.4% of the library has one in this group of screens.
SIAE primary = human SIAE inhibitors, primary screen, biochemical, fluorescence polarization, FP-Rh probe, 1536-well HTS | Sialate O-acetylesterase (Homo sapiens), Q9HAT2 | AID 1053197, 2014 | 370,000 compounds, 0.69% hits | SIAE FP-Rh probe binding | inhibition, % at 9.66 µM;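 active = inhibition above a cutoff: mean of compounds within the control limits plus 3 SD of those, cut at about 17% in these data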
TDP2 absorb = human TDP2 enzyme inhibitors, primary screen, biochemical, epi absorbance, recombinant enzyme; Tyrosyl-DNA phosphodiesterase 2 (Homo sapiens), O95551; T5PNP hydrolysis, p-nitrophenol absorbance 415 nm; inhibition, % at 12.8 µM; 370,000 compounds, 0.34% hits;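 active = inhibition above the mean of all tested compounds plus 3 SD, set per campaign, cut at about 25% in these data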
Target sequence (O95551 whole entry, looked up): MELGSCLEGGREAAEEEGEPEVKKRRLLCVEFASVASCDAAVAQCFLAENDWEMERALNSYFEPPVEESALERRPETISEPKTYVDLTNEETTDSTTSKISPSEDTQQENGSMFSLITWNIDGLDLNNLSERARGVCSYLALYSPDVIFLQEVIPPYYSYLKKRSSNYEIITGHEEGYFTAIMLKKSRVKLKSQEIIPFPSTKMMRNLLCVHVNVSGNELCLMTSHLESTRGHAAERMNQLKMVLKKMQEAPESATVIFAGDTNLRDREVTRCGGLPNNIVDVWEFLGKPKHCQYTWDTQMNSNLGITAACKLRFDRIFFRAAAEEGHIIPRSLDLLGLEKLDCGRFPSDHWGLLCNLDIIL
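System: recombinant human TDP2 / Amount: 120 nM TDP2 per well / Also added: 5 mM T5PNP chromogenic substrate / Doses: 12.8 µM single point, 1% DMSO / Incubation: 2 h at 37 °C / Detection: p-Nitrophenol epi absorbance / Evaluation: % inhibition relative to enzyme-containing and enzyme-free wells / Repeats: singlicate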
GSTO1 inh = inhibitors of recombinant GSTO1, primary screen, counter-screen for RBBP9 inhibitor project, biochemical, fluorescence polarization; inhibition, % at 5.96 µM; activity-based probe fluorescence polarization; 300,000 compounds, 1.1% hits; AID 1974, 2009; Glutathione S-transferase omega-1 (Homo sapiens), P78417;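 active = inhibition above the campaign mean inhibition plus 3 SD, cut at about 35% in these data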
Target sequence (P78417 whole entry, looked up): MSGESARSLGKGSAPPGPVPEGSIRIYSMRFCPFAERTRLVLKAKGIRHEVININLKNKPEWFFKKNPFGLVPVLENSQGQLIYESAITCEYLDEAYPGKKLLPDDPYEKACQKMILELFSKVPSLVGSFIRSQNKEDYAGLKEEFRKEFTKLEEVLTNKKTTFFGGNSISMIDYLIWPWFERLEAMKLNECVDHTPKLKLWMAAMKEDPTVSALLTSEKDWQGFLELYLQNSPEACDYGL
TCR-CD3 inh = inhibitors of human TCR-CD3 interaction, primary screen, biochemical, fluorescence, TAMRA-labeled TCR probe. inhibition, % at 9.4 µM. T-cell receptor (TCR). 360,000 compounds, 0.37% hits;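 note: recombinant mutant TCR 2C K166C tagged with TAMRA read by polarization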
Apaf1 inhib = inhibitors of human Apaf-1 apoptosome, primary screen, biochemical, DEVD-Rh110 fluorescence, uHTS | 330,000 compounds, 0.71% hits | reconstituted apoptosome caspase-3 activity | inhibition, % at 20 µM | Apoptotic protease-activating factor 1 (Homo sapiens), O14727; active = inhibition of at least 40% at 20 µM
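Material: reconstituted apoptosome with Apaf-1, cytochrome c, caspase-9, procaspase-3, dATP. Technique: Rh110 fluorescence intensity. Buffer or medium: pH 7.5 Hepes buffer with CHAPS, BSA, DTT. Times: 30 min plus 50 min, RT.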
PAD4 inh = human PAD4 inhibitors, primary screen, biochemical, fluorescence polarization, 1536-well format. Protein-arginine deiminase type-4 (Homo sapiens), Q9UM07. recombinant PAD4, RCA probe fluorescence polarization. inhibition, % at 6.36 µM. 330,000 compounds, 0.41% hits. AID 485272, 2010;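 active = percent inhibition above a cutoff equal to the mean of all tested compounds plus 3 SD, cut at about 15% in these data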
BSA TAMRA ctr = compounds interfering with TAMRA-BSA probe, counter-screen for TCR-CD3 interaction inhibitor project, biochemical, fluorescence, TAMRA-labeled BSA | inhibition, % at 9.4 µM | shares compounds with TCR-CD3 inh | TAMRA-labeled BSA probe fluorescence counterscreen | 1,200 compounds, 10% hits | AID 652035, 2013; in the data active = inhibition above about 23%
TCR-CD3 conf = TCR-CD3 interaction inhibitors, retest, confirmation, biochemical, fluorescence, TAMRA-labeled TCR probe | 1,200 compounds, 48% hits | TAMRA-labeled TCR probe fluorescence binding assay | shares compounds with TCR-CD3 inh | inhibition, % at 9.4 µM
Of the large screens only hits and unclear results are named; the others gave an inactive call (follow-up assays come after a bar, where shown). Cut-off read from the data, not from the text of the source, unless noted: active = inhibition above about 19%; inactive = the rest.

CCN(CC)Cc1c(O)c(Cl)cc2c3c(c(=O)oc12)CCCC3	TCR-CD3 inh 22 | BSA TAMRA ctr inactive | TCR-CD3 conf inactive
Cc1ccc(C(=O)CCC(=O)NNC(=O)c2ccccc2O)cc1	TCR-CD3 inh 21 (no result: GSTO1 inh) | BSA TAMRA ctr inactive | TCR-CD3 conf 23
Cc1ccc(C(=O)NCCCNC(=O)c2ccco2)cc1	none
COC(=O)[C@]12C[C@H](CC(=O)N3CCCCC3)C(=O)N(Cc3ccc4c(c3)OCO4)C1=C[C@H](COCc1ccccc1)O[C@@H]2C	none (no result: GSTO1 inh, Apaf1 inhib, PAD4 inh)
COc1cccc(Nc2nc(-c3ccc(O)cc3)cs2)c1	none
COC(=O)[C@@]1(Cc2ccc(OC)cc2)[C@H]2c3cc(C(=O)N4CCCC4)n(Cc4ccc(C)o4)c3C[C@H]2CN1C(=O)c1ccccc1	TCR-CD3 inh 60 (no result: GSTO1 inh, Apaf1 inhib, PAD4 inh) | BSA TAMRA ctr inactive | TCR-CD3 conf inactive
C[C@@H]1CN([C@@H](C)CO)C(=O)c2cc(NC(=O)Nc3ccc4c(c3)OCO4)ccc2O[C@@H](C)CCCCO[C@@H]1CN(C)CC1CCCCC1	none (no result: GSTO1 inh, Apaf1 inhib, PAD4 inh)
COc1cc2c3c(c1OC)C1(C=CC(=O)C=C1)CC3N(C(=O)c1ccccc1)CC2 (stereo not given)	none
O=C(CNC(=O)c1ccc(Br)o1)NNC(=O)c1ccccc1O	TCR-CD3 inh 35 | BSA TAMRA ctr inactive | TCR-CD3 conf 32
O=C(COc1ccccc1F)N1CCc2ccccc2C1	none
COc1ccc2nc(NC(=O)c3cccs3)sc2c1	none
O=C(Nc1cccc([N+](=O)[O-])c1)c1ccccc1	none
O=S(=O)(c1cccs1)N1CCN(c2ccccc2)CC1	none
CC1=NN(C(=O)CSCc2ccccc2)C(O)(c2ccc(Cl)cc2)C1 (stereo not given)	TCR-CD3 inh 20 | BSA TAMRA ctr inactive | TCR-CD3 conf inactive
CCOP(=O)(OCC)C(NC(=O)Nc1ccc(Cl)cc1)C(=O)N(CC)CC (stereo not given)	TCR-CD3 inh 21 | BSA TAMRA ctr inactive | TCR-CD3 conf inactive
Cc1cc([N+](=O)[O-])cc(/C=N/n2c(C)nc3ccccc3c2=O)c1O	TCR-CD3 inh 45 | BSA TAMRA ctr inactive | TCR-CD3 conf 45
CCCc1nnc(NC(=O)CS(=O)(=O)c2ccccc2)s1	TCR-CD3 inh 30 | BSA TAMRA ctr inactive | TCR-CD3 conf inactive
Cc1cc(S(=O)(=O)Nc2c(NC3CCCCC3)c3ccccc3oc2=O)ccc1F	TCR-CD3 inh 19 | BSA TAMRA ctr inactive | TCR-CD3 conf inactive
NC(=O)CCC1NC(=S)N(Cc2ccccc2)C1=O (stereo not given)	TCR-CD3 inh 34 | BSA TAMRA ctr inactive | TCR-CD3 conf 45
CN=c1c([N+](=O)[O-])nn(-c2ccc3c(c2)OCCO3)n1O	TCR-CD3 inh 64 | BSA TAMRA ctr inactive | TCR-CD3 conf inactive
NS(=O)(=O)c1ccc(NC(=O)c2cccc(N3C(=O)c4ccccc4C3=O)c2)cc1	TCR-CD3 inh 25 | BSA TAMRA ctr inactive | TCR-CD3 conf 30
COc1ccc(C/C(C)=N/NS(=O)(=O)c2ccc(Br)cc2)cc1	none
Oc1ccccc1/C=N/c1c(-c2ccco2)nc2ccccn12	TCR-CD3 inh 20 | BSA TAMRA ctr inactive | TCR-CD3 conf inactive
CC(=O)N1c2ccc(S(=O)(=O)NCC3CCC(C(=O)NC4CCCCC4C)CC3)cc2CC1C (stereo not given)	none
Cc1cccn2c(=O)c3cc(C(N)=S)c(=N)n(CCCN4CCOCC4)c3nc12	TCR-CD3 inh 22 | BSA TAMRA ctr inactive | TCR-CD3 conf inactive
COc1cccc(NC(=O)CNCc2ccccc2)c1	none
Cc1ccc(C)c2[nH]c(=O)c(C(c3nnnn3CCc3ccccc3)N3CCOCC3)cc12 (stereo not given)	none
C#CCOCCOCCOCCNc1nc(N2CCN(C(=O)Cn3cc(CCCCN)nn3)CC2)nc(N2CCN(C(=O)Cn3cc(CCCN=C(N)N)nn3)CC2)n1	none
O=C(N/N=C/c1cccc([N+](=O)[O-])c1)c1ccc(COc2ccccc2-c2ccccc2)cc1	TCR-CD3 inh 50 | BSA TAMRA ctr inactive | TCR-CD3 conf 50
O=c1cc(-c2ccc(O)c(O)c2)oc2c1ccc1ccccc12	TCR-CD3 inh 40 (no result: GSTO1 inh) | BSA TAMRA ctr inactive | TCR-CD3 conf 75
C/C(=C\C(=O)c1ccc(Br)cc1)NNC(=O)c1ccc(O)cc1	TCR-CD3 inh 35 | BSA TAMRA ctr inactive | TCR-CD3 conf 27
COc1ccc(C2OC34CCCCC3C(C#N)(C#N)C2(C#N)C(=N)O4)cc1 (stereo not given)	TCR-CD3 inh 27 | BSA TAMRA ctr 65 | TCR-CD3 conf 44
O=C(CN1C(=O)NC2(CCOc3ccccc32)C1=O)Nc1cccc(Cl)c1 (stereo not given)	none
O=C1C(=Cc2cn(-c3ccccc3)nc2-c2ccc(OCc3ccccc3)cc2)SC(=S)N1CCS(=O)(=O)O	TCR-CD3 inh 26 (no result: GSTO1 inh, Apaf1 inhib, PAD4 inh) | BSA TAMRA ctr inactive | TCR-CD3 conf 19
N#Cc1ccc(CC(=O)c2ccccc2)[nH]c1=O	TCR-CD3 inh 60 (no result: GSTO1 inh, Apaf1 inhib, PAD4 inh) | BSA TAMRA ctr inactive | TCR-CD3 conf inactive
COc1ccc(C(=O)Oc2cc(N)n(S(=O)(=O)c3ccc(C)cc3)n2)cc1	none
Fc1ccccc1-c1nc(N2CCCCC2)c2ccccc2n1	TCR-CD3 inh 28 | BSA TAMRA ctr inactive | TCR-CD3 conf inactive
COc1cc(C(C#N)N2CCOCC2)ccc1O (stereo not given)	none
c1ccc2c(c1)nnn1c3ccccc3nc21	none (no result: SIAE primary, TDP2 absorb, TCR-CD3 inh)
CS(=O)(=O)c1ccc(Cl)c(NC(=O)c2cccc(Br)c2)c1	none
Cc1ccccc1-c1nc2ccccc2c(=O)n1/N=C/c1ccccc1[N+](=O)[O-]	none
CC1CCN(C(=O)c2ccc(CNS(=O)(=O)c3ccc(C(C)(C)C)cc3)cc2)CC1	none (no result: GSTO1 inh)
CCOCCCNC(=O)C(c1ccc(C)cc1)N(Cc1ccc2c(c1)OCO2)C(=O)CNC(C)=O (stereo not given)	none
O=C(CSc1cccc2cccnc12)OCC(=O)c1ccccc1	none
Cc1cc(C)nc(NC(=O)c2cccs2)n1	none
O=C(NC1CCCC1)C(c1ccncc1)N(Cc1ccccc1F)C(=O)c1csnn1 (stereo not given)	none
COc1ccc(OC)c(/C=C/C(=O)Nc2cccc(S(=O)(=O)NC3=NCCCCC3)c2)c1	none (no result: GSTO1 inh)
O=Cc1sc(Nc2ccccc2)nc1Cl	none
